The results in this text go back to ChEMBL document CHEMBL5649170, “Sustained microglial depletion with CSF1R inhibitor impairs parenchymal plaque development in an Alzheimer's disease model” (Nat Commun, 2019).

Series [1] relates to Mus musculus. In words: Antialzheimer activity in 5XFAD mouse assessed as number of plaques per FOV in somatosensory cortex at 75 ppm administered as rodent chow starting from 1.5 months and measured after 5 months by immunolabeling based confocal microscopic analysis (reference value: 22 to 91). It counts as functional. The note with it: route po, time 3.5 months, 2555 h. In short, it runs like this: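 5xFAD mice ate AIN-76A chow with 75 ppm PLX3397, or control chow, from 1.5 to 5 months of age. Sections of retrosplenial and somatosensory cortex were stained with Thio-S and immunolabeled for IBA1, then imaged by confocal microscopy. n = 4–5 per group; two-tailed independent t-test; mean ± SEM.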

Series [2] concerns the target Calcium/calmodulin-dependent protein kinase type II subunit alpha (Homo sapiens, UniProt Q9UQM7). In words: Inhibition of CAMK2A (unknown origin).
For series [3], the target named is Tyrosine-protein kinase Fgr (Homo sapiens, UniProt P09769). In words: Inhibition of FGR (unknown origin).
Series [4] has as its target Vascular endothelial growth factor receptor 3 (Homo sapiens, UniProt P35916). In words: Inhibition of FLT4 (unknown origin).
For series [5], the target named is Tyrosine-protein kinase JAK2 (Homo sapiens, UniProt O60674). In words: Inhibition of JAK2 (unknown origin).
Series [6] has as its target MAP/microtubule affinity-regulating kinase 3 (Homo sapiens, UniProt P27448). In words: Inhibition of MARK3 (unknown origin).
For series [7], the target named is Protein kinase C alpha type (Homo sapiens, UniProt P17252). In words: Inhibition of PRKCA (unknown origin).
Series [8] concerns the target Protein kinase C beta type (Homo sapiens, UniProt P05771). In words: Inhibition of PRKCB2 (unknown origin).
Series [9] deals with Proto-oncogene tyrosine-protein kinase Src (Homo sapiens, UniProt P12931). In words: Inhibition of SRC (unknown origin).
Series [10] deals with Receptor-type tyrosine-protein kinase FLT3 (Homo sapiens, UniProt P36888). In words: Inhibition of FLT3 (unknown origin) in presence of ATP by enzymatic assay.
The nature of series [11]: AUC (0 to infinity) in female rat at 45 mg/kg, po administered as single dose via gavage. As to conditions: in vivo. It counts as ADME, organism-based.
Series [12] in a line: Cmax in dog at 45 mg/kg, po administered as single dose via gavage. The class given is ADME, organism-based, Canis lupus familiaris. The note with it: in vivo.
Series [13] concerns Mus musculus. In words: Antialzheimer activity in wildtype mouse assessed as number of Iba positive cells per FOV in thalamus at 1200 ppm administered as rodent chow starting from 1.5 months and measured after 4 months (reference value: 232 to 320). The class given is functional. As to conditions: route po, time 2.5 months, 1825 h.
Series [14] is described as follows: Toxicity in wildtype mouse assessed as distance traveled at 1200 ppm administered as rodent chow for 10 to 24 weeks by Open field test (reference value: 13.381 to 26.996 meter). As to conditions: in vivo, po, time 10-24 weeks.
A short description of series [15]: Toxicity in wildtype mouse assessed as number of entries to perimeter zone at 1200 ppm administered as rodent chow for 10 to 24 weeks by Open field test (reference value: 20 to 64). As to conditions: in vivo, po, time 10-24 weeks.
Series [16] concerns Mus musculus. In words: Antialzheimer activity in 5XFAD mouse assessed as amyloidbeta42 level in detergent insoluble thalamus fraction measured per microgram protein at 1200 ppm administered as rodent chow starting from 1.5 months and measured after 7 months by ELISA (reference value: 905.886 to 11631931 pg). The class given is functional. As to conditions: route po, time 5.5 months, 4015 h. (In an ELISA, binding on a coated surface is turned into a signal by an enzyme label.)

For series [17], the system named is Mus musculus. In words: Effect on APP processing pathway in wildtype mouse assessed as C99 protein signal intensity in cortex at 1200 ppm administered as rodent starting from 1.5 months and measured after 7 months (reference value: 8.282 to 87.456 %). It counts as functional. As to conditions: route po, time 5.5 months, 4015 h.
Series [18] can be described thus: Effect on Csf1r RPKM gene expression in wild type mouse thalamus at 1200 ppm administered as rodent chow starting from 1.5 months and measured after 7 months by RNA-Seq analysis (reference value: 19.596 to 21.371 RPKM). The class given is functional. The note with it: route po, time 5.5 months, 4015 h.
Series [19] in a line: Effect on Csf1r RPKM gene expression in 5XFAD mouse thalamus at 1200 ppm administered as rodent chow starting from 1.5 months and measured after 7 months by RNA-Seq analysis (reference value: 27.112 to 32.871 RPKM). It counts as functional. As to conditions: route po, time 5.5 months, 4015 h.
Series [20] is described as follows: Effect on ccl6 gene expression in 5XFAD mouse hippocampus at 1200 ppm administered as rodent chow starting from 1.5 months and measured after 7 months by RNA-Seq analysis (reference value: 5.688 to 8.240 RPKM). The class given is functional. As to conditions: route po, time 5.5 months, 4015 h.
Series [21] is described as follows: Prevention of Scn1b gene downregulation in 5XFAD mouse hippocampus assessed as percent change in Reads Per kilo base per Million mapped reads at 1200 ppm administered as rodent chow starting from 1.5 months and measured after 7 months by RNA-Seq analysis (reference value: 53.15 to 80.717 %). The class given is functional. As to conditions: route po, time 5.5 months, 4015 h.

Series [22] can be described thus: Prevention of Pcdhac1 gene downregulation in 5XFAD mouse hippocampus assessed as percent change in Reads Per kilo base per Million mapped reads at 1200 ppm administered as rodent chow starting from 1.5 months and measured after 7 months by RNA-Seq analysis (reference value: 43.082 to 72.354 %). It counts as functional. As to conditions: route po, time 5.5 months, 4015 h.

Series [23] in a line: Prevention of Gls gene downregulation in 5XFAD mouse hippocampus assessed as percent change in Reads Per kilo base per Million mapped reads at 1200 ppm administered as rodent chow starting from 1.5 months and measured after 7 months by RNA-Seq analysis (reference value: 58.522 to 73.849 %). The class given is functional. As to conditions: route po, time 5.5 months, 4015 h.

For series [24], the system named is Mus musculus. In words: Prevention of Hgf gene downregulation in 5XFAD mouse hippocampus at 1200 ppm administered as rodent chow starting from 1.5 months and measured after 7 months by Nanostring analysis. It counts as functional, tissue-based. The note with it: route po, time 5.5 months.
In series [25] the test system is Mus musculus. In words: Antialzheimer activity in 5XFAD mouse assessed as number of GFAP positive cells per FOV at 1200 ppm administered as rodent chow starting from 1.5 months to 4 months followed by compound removal and measured after 1 month by immunolabeling based confocal microscopic analysis (reference value: 20 to 71). The class given is functional. The note with it: route po, time 2.5 months, 1825 h.

Active and inactive are the calls of the source. No cut-off for these calls is given here. Where only a bound is given, the exact number is not on record here.

Usually IC50 stands for the midpoint of a concentration-inhibition curve. Usually AUC(0-inf) stands for total exposure, with the tail of the curve extrapolated. The term Cmax denotes the highest concentration seen after dosing.

Chain of MAP/microtubule affinity-regulating kinase 3 (P27448 whole entry): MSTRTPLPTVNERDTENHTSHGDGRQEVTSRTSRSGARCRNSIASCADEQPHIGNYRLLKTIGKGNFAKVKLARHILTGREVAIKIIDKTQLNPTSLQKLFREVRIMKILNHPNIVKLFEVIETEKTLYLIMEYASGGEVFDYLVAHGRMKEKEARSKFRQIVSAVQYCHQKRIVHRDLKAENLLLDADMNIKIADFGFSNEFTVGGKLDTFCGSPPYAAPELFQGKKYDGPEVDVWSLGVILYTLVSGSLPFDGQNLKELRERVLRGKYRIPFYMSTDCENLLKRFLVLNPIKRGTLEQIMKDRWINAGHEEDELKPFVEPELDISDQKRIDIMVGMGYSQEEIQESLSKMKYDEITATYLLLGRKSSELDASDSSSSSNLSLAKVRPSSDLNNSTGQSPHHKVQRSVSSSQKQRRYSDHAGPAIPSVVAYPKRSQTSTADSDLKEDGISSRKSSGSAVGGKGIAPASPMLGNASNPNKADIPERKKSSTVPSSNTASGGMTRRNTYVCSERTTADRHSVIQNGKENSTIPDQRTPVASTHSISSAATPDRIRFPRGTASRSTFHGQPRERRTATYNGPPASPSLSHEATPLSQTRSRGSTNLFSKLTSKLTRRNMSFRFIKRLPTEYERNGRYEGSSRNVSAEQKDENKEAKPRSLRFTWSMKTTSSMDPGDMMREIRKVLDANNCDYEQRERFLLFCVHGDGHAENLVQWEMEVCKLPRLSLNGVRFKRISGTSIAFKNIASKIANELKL
Chain of Calcium/calmodulin-dependent protein kinase type II subunit alpha (Q9UQM7 whole entry): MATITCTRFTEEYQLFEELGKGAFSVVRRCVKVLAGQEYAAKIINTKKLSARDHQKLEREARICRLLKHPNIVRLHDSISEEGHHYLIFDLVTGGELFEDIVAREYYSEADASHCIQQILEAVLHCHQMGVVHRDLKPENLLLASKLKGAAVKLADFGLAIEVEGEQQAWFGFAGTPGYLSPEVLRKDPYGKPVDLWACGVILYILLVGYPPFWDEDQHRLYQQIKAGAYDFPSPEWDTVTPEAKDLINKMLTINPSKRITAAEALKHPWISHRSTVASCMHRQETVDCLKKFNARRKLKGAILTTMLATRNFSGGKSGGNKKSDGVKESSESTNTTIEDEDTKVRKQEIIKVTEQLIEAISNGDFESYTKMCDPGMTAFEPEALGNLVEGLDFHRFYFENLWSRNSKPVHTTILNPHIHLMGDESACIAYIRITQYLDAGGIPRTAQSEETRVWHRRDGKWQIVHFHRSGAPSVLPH
Chain of Tyrosine-protein kinase JAK2 (O60674 whole entry): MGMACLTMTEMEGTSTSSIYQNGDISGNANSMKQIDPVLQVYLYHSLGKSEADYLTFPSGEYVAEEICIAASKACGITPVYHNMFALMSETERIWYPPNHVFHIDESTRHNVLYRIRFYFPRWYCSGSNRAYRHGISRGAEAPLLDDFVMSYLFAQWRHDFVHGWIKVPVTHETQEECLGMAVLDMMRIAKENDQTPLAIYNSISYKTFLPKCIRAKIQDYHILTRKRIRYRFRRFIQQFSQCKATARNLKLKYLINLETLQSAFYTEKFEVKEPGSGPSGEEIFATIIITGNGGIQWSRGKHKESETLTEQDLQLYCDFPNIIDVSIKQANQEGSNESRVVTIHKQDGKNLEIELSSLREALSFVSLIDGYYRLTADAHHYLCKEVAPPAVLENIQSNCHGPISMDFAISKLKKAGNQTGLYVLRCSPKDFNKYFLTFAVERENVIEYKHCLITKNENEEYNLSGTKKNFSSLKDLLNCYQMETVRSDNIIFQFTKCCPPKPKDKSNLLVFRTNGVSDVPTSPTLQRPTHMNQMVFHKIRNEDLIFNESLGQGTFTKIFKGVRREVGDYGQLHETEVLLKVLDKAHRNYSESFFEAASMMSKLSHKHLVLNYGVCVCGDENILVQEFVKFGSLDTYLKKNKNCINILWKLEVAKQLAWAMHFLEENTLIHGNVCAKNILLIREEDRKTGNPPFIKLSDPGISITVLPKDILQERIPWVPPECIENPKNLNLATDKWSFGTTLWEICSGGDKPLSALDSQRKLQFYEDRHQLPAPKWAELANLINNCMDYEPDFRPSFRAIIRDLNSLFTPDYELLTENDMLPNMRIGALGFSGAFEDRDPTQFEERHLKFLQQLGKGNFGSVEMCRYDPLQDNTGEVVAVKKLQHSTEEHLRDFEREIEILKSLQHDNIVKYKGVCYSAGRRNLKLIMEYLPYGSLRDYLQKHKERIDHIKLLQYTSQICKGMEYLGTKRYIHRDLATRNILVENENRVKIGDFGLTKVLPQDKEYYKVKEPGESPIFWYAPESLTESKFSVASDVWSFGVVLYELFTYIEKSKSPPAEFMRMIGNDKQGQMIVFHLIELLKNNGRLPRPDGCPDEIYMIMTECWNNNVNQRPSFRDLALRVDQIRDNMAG
Chain of Proto-oncogene tyrosine-protein kinase Src (P12931 2-536 limits assumed): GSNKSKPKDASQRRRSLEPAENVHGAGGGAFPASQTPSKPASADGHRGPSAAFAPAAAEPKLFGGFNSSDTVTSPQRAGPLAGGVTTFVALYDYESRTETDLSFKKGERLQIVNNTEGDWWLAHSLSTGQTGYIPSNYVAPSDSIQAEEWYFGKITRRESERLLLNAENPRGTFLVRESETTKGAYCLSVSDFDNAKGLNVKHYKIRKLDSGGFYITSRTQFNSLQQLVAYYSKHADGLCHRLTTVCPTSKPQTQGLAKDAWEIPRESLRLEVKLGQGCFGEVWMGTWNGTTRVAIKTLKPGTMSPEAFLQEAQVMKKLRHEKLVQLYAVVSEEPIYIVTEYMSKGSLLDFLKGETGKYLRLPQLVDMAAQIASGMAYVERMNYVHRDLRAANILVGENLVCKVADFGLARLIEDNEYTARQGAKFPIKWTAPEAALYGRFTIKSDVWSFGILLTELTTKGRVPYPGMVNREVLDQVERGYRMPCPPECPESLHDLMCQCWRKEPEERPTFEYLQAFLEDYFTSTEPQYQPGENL
Chain of Vascular endothelial growth factor receptor 3 (P35916 whole entry): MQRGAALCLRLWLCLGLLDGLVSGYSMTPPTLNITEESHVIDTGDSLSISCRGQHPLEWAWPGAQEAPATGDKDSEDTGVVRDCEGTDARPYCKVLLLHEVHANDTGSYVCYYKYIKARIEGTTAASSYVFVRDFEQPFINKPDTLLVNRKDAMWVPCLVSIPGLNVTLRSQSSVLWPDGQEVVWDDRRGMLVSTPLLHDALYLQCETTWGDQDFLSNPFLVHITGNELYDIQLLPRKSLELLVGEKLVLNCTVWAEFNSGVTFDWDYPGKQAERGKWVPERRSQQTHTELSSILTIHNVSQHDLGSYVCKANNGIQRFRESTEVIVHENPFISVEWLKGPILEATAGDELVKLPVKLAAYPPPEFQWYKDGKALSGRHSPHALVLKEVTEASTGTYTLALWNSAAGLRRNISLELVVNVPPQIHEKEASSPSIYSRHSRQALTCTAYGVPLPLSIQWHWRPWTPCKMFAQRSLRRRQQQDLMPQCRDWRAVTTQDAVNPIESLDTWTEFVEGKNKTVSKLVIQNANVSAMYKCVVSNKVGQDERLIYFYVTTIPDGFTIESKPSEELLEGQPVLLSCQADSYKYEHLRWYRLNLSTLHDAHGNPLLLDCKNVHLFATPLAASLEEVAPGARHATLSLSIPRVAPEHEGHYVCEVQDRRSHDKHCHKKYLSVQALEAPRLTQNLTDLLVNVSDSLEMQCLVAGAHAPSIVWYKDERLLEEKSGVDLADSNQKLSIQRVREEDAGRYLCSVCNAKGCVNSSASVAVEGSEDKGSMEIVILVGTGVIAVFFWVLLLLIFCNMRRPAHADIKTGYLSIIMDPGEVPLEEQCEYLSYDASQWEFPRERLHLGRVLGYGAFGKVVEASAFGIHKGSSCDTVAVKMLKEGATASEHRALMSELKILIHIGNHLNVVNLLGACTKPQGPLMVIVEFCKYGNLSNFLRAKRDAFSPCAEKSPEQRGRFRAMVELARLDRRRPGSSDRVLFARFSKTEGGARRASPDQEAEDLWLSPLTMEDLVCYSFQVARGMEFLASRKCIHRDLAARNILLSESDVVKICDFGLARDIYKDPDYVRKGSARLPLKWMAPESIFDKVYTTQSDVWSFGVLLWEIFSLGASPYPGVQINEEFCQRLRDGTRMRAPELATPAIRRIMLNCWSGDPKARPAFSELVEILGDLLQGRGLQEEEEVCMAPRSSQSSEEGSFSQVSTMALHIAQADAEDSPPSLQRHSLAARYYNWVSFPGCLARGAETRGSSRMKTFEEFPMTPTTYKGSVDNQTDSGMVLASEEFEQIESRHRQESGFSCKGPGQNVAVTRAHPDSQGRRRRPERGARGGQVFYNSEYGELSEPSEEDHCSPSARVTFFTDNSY
Chain of Tyrosine-protein kinase Fgr (P09769 whole entry): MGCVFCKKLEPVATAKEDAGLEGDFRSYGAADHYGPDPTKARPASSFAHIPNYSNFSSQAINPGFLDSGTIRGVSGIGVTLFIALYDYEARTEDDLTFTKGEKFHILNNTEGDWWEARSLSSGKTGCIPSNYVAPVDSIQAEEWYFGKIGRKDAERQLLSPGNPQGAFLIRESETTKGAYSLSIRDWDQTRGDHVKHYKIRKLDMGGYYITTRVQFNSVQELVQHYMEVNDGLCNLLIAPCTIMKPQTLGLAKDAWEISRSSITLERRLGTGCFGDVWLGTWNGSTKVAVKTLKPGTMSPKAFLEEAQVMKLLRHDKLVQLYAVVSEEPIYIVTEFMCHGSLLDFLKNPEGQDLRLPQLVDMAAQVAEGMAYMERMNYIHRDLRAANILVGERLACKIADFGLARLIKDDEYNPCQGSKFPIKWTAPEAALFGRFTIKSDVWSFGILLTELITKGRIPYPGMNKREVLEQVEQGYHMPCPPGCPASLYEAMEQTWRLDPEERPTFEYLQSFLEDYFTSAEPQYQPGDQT

As for `FC(F)(F)c1ccc(CNc2ccc(Cc3c[nH]c4ncc(Cl)cc34)cn2)cn1` [PEXIDARTINIB], the Activity in series [1] turned out to be 31.

As for `COc1ncc(F)cc1CNc1ccc(Cc2c[nH]c3ncc(C)cc23)c(F)n1` [PLX-5622], the IC50 in series [2], in series [3], in series [4], in series [5], in series [6] and in [7] was > 1 µM throughout. Moreover, the figures for the IC50 in series [8], in series [9] and in series [10] were > 1 µM, > 1 µM and 0.39 µM, respectively. In series [11], this compound gave an AUC(0-inf) of 181 µg·h/mL. The Cmax in [12] was 3630 ng/mL. Also, the Activity in [13] came out at 0; in series [14] it was 9.067 m; in series [15] it was 13; in series [17] it was 21.073%; in series [18] it was 0.064 RPKM; in series [19] it was 0.221 RPKM. Besides, the Activity stood at 0.488 RPKM in [20]; 84.37% in series [21]; 76.485% in series [22]; 77.958% in [23]; 10 in series [25]. Further, in [16], the Flu intensity worked out at 4280.692 a.u. In addition, in series [24], the outcome was Active.
